# Ecoli tolC = growth inhibitors of E. coli BW25113 tolC mutant; OD615; growth inhibition, % at 10 µM (by protocol); hit rate 2.2% among 65,000; AID 573;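 active = growth inhibition at or above a cutoff equal to the mean over every tested compound plus 3 SD, cut at about 60% in these data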;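 note: growth measured after 20 h incubation at 37 °C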
#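 Test system: tolC-deleted E. coli BW25113 | Medium: LB with kanamycin 50 µg/mL | Compound dosing: Single concentration, 10 µM final per compound | Schedule: 37 °C, 20 h exposure | Measured by: OD at 615 nm | Evaluation: Percent growth inhibition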
# BAP1 inh = blocks human BAP1 ubiquitin-AMC hydrolysis | AID 436 | calls only at 20 µM | Q92560 | recombinant BAP1, Ub-AMC hydrolysis fluorescence kinetic; hits give low values | hit rate 0.48% among 72,000;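 active = activity remaining at or below 50% of control, provided the compound also passes the data quality filters; inactive = the rest, including low values that fail the filters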
# Target sequence (Q92560 whole entry, looked up): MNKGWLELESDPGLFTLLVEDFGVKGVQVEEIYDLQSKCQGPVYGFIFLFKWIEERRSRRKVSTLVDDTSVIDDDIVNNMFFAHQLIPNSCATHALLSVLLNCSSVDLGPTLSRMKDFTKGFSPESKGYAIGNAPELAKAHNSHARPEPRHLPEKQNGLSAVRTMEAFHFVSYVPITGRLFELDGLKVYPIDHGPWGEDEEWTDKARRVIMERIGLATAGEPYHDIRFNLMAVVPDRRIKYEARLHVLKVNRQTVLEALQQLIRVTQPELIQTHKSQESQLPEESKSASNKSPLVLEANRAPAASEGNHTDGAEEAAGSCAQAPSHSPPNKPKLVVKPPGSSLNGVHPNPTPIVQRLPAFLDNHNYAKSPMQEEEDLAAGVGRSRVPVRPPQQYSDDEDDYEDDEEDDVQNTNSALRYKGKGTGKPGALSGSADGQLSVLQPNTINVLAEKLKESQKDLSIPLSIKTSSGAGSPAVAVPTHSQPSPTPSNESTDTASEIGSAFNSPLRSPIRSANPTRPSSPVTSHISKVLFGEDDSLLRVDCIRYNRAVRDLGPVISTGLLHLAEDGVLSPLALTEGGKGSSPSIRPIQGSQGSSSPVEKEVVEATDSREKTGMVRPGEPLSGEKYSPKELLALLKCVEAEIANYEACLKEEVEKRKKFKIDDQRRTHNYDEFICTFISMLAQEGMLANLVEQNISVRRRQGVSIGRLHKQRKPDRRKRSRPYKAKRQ
# TNAP act DEA = activates human TNAP at intermediate phosphate acceptor concentration; P05186; purified TNAP, CDP-star luminescence, 100 mM DEA, 30 min; hits give high values; scale: 0 levamisole-inhibited, 1 vehicle-only enzyme; activation factor at 20 µM; 64,000 tested, under 10 active;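 active = activation factor of at least 2 at 20 µM, relative to controls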
# Ecoli WT expand = growth inhibitors of E. coli BW25113 wild type. growth inhibition, % at 100 µM. hit rate 0.15% among 98,000. AID 710. OD600 absorbance;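 active = growth inhibition above about 50% at one test dose, limit read from the data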;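 note: growth measured after 20 h incubation at 37 °C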
# WNV NS2B-NS3 inh = blocks West Nile virus NS2B-NS3 protease activity. WNV NS2B-NS3 protease, fluorogenic substrate Ex360/Em465; hits give low values. z-score (no concentration beside the values). hit rate 0.18% among 65,000. AID 577; in the data active = z-score below about -3
# BAP1 inh conf = confirmation of human BAP1 enzyme inhibitors | shares compounds with BAP1 inh | purified BAP1, Ub-ethyl ester hydrolysis, HPLC; hits give low values | % of control activity, % at 20 µM | hit rate 8% among 310 | AID 753;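 active = percent of control activity at or below 60%; inconclusive = HPLC trace unusable from injection failure or solvent front hiding peaks; inactive = the rest, plus ubiquitin peak ratio over a set limit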
# Hits are given with their value; . = inactive; ? = inconclusive; / = not tested or not shown; + = active, no number. The sample as a whole holds a higher share of hits than the screen did.
SMILES,Ecoli tolC,BAP1 inh,TNAP act DEA,Ecoli WT expand,WNV NS2B-NS3 inh,BAP1 inh conf
COc1ccc(CNS(=O)(=O)c2ccc(S(=O)(=O)N3CCCCC3)cc2)cc1,.,+,.,/,.,?
O=C(CSc1nnc(COc2ccccc2)o1)N1CCN(c2ccccc2)CC1,.,.,/,/,.,/
CCOc1ccc(C2NC(=S)NC(C)=C2C(=O)OC)cc1 (configuration not stated),/,.,/,/,/,/
O=C(c1ccco1)[C@@H]1[C@@H]2C(=O)N(c3ccc(Br)cc3)C(=O)[C@@H]2C2c3ccccc3C=CN21 (some centres not stated),.,+,.,/,.,.
COc1ccccc1C(=O)N1c2ccccc2Sc2ccc(C(F)(F)F)cc21,/,.,/,/,/,/
COc1cccc(C2C(C#N)=C(N)OC3=C2C(=O)CC(c2ccco2)C3)c1OCc1ccc(F)cc1 (configuration not stated),.,+,.,.,.,.
COc1cc(NC(=O)NCc2ccncc2)cc(OC)c1OC,.,.,.,.,.,/
COc1ccc2c(=O)c3c(=O)n(Cc4ccco4)c(-c4ccccc4)nc3oc2c1,.,.,.,.,.,/
Cc1cc(C)n(-c2nc(NCCO)c3c4c(sc3n2)CCCC4)n1,.,.,.,.,.,/
COc1ccccc1N1CCN(c2nc3ccccc3nc2C(C#N)C(=O)OC(C)C)CC1 (configuration not stated),.,+,.,.,.,.
CC(C)C(c1nnnn1Cc1ccccc1)N(Cc1ccco1)Cc1cccs1 (configuration not stated),.,.,.,.,.,/
Cc1cc(NC(=O)c2cn(C3CCCCC3)c(=O)c3c2c2ccccc2n3C)no1,.,+,.,.,.,.
Cc1ccc(Cl)cc1N1CCN(C(c2ccc(C#N)cc2)c2nnnn2C2CCCC2)CC1 (configuration not stated),.,+,.,.,.,.
O=C(COC(=O)c1ccccc1Cl)c1ccc(-c2ccc(Br)cc2)cc1,/,.,/,/,/,/
O=C(CCSc1nnc2scc(-c3ccccc3)n12)Nc1nc(-c2ccccc2)ns1,65,+,.,.,.,.
Cn1cnnc1SCC(=O)Nc1ccc2nc(SCc3ccccc3)sc2c1,.,.,.,.,.,/
CCOC(=O)N1CCC(NC(=O)c2ccc3c(c2)sc2nc(-c4ccccc4)cn23)CC1,.,+,.,.,.,.
COC(=O)C1=C(C)Nc2nnnn2C1c1ccc(OCc2ccccc2)cc1 (configuration not stated),/,.,/,/,/,/
COc1ccc(Cn2nnnc2C(C(C)C)N(Cc2ccco2)Cc2cccs2)cc1 (configuration not stated),.,+,.,.,.,.
Cc1cc(C)cc(-n2nnnc2SCC(=O)Nc2cccc(NC(=O)c3ccco3)c2)c1,.,.,.,.,.,/
N#CCNC(=O)c1ccc([N+](=O)[O-])cc1Cl,/,.,/,/,/,/
COC(=O)CSc1nc2ccc(NC(=O)CSc3nnnn3Cc3ccccc3)cc2s1,.,+,.,.,.,.
c1ccc(-c2nnc3sc(-c4csc5c4CCCC5)nn23)cc1,.,+,.,.,.,59
CS(=O)(=O)Nc1ccc(C(=O)NCc2ccco2)cc1,.,.,.,.,.,/
C=CCn1c(SCCCCCC)nc(O)cc1=O,.,+,/,.,.,.
SMILES,Ecoli tolC,BAP1 inh,TNAP act DEA,Ecoli WT expand,WNV NS2B-NS3 inh,BAP1 inh conf
CCCCOc1ccccc1NC(=O)Cn1c(-c2nonc2N)nc2ccccc21,.,+,.,.,.,.
COc1ccc(-c2cc(C(=O)NCC(C)C)no2)cc1,.,.,.,.,.,/
Cc1cccc(-n2c(=O)[nH]c3c(C(N)=O)nc(-c4ccccc4Cl)nc32)c1,.,+,.,.,.,.
CCCc1ccc(Oc2c(-c3ccc(O)c(C)c3O)n[nH]c2C)cc1,.,+,.,.,.,.
O=C(c1ccco1)[C@@H]1[C@@H]2C(=O)N(c3ccc(F)cc3)C(=O)[C@@H]2C2c3ccccc3C=CN21 (some centres not stated),.,.,.,.,.,/
O=C(O)[C@H](CO)Nc1ncnc2sc3c(c12)CCC3,/,/,/,.,/,/
c1ccc(-n2cnnc2SCc2nc3ccccc3s2)cc1,.,+,.,.,.,.
CCc1ccc(NC(=O)CCOc2ccccc2)cc1,/,.,/,/,/,/
CCOC(=O)C1CCCN(c2ccc(NC(=O)c3snc4c(=O)[nH]cnc34)cc2)C1 (configuration not stated),.,+,.,.,.,.
Cc1ccc(NC(=O)N2CCC(C(=O)NCCC3=CCCCC3)CC2)cc1,.,+,.,.,.,.
CC(=O)Nc1ccc(NC(=O)C2(c3ccccc3)CCCC2)cc1,/,.,/,/,/,/
O=S(=O)(c1ccc2c(c1)oc1ccccc12)N1CCOCC1,.,+,.,.,.,.
O=C(O)c1c(-c2ccccc2)c2oc3ccccc3c2[nH]c1=O,.,+,.,.,.,.
COc1cc(C(=O)Nc2ccc(Cl)c(-c3nc4ccccc4o3)c2)cc(OC)c1OC,/,.,/,/,/,/
Cc1ccc(Cl)cc1N1CCN(C(c2cccnc2)c2nnnn2C2CCCCC2)CC1 (configuration not stated),.,.,.,.,.,/
Cc1sccc1C1C(C#N)=C(N)SC(N)=C1C#N,.,.,.,.,.,/
CC1=C(C(=O)OCCc2ccccc2)C(c2cc([N+](=O)[O-])ccc2Cl)CC(=O)N1 (configuration not stated),/,.,/,/,/,/
CCCc1cc(=O)oc2cc(C)c(CN3CCCC3)c(O)c12,.,+,.,.,.,.
CN1CCN(Cc2c(O)ccc3occ(C(=O)c4ccccc4)c23)CC1,.,.,.,.,.,/
Cc1ccc(-n2nnnc2SCC(=O)Nc2cccc(NC(=O)c3ccco3)c2)cc1C,.,+,.,.,.,.
c1ccc(-c2nnc3sc(-c4ccncc4)nn23)cc1,.,.,.,.,.,/
Cc1cc(NS(=O)(=O)c2ccc(NC(=O)c3ccccc3)cc2)no1,/,.,/,/,/,/
COc1ccc2c(c1)c1ncn(CCc3ccccc3)c(=O)c1n2C,/,/,/,.,/,/
CCOc1ccc2nc(NC(=O)CN3CCC(n4nnc5cc(F)ccc54)CC3)sc2c1,79,+,.,.,.,.
Cc1nc(N2CCC(C)CC2)c2c(C)c(C(=O)O)sc2n1,.,.,.,.,.,/
SMILES,Ecoli tolC,BAP1 inh,TNAP act DEA,Ecoli WT expand,WNV NS2B-NS3 inh,BAP1 inh conf
Cc1cc(C)n(-c2ccc(C(=O)OCC(=O)c3ccc(Br)s3)cc2)n1,.,+,.,.,.,.
CCCCCCNC(=O)C(C#N)c1nc2ccccc2nc1N1CCCC1 (configuration not stated),.,+,.,.,.,.
CC1(C)CC(=O)c2cc(C(=O)NC3CCSC3=O)c(=O)n(-c3ccccc3)c2C1 (configuration not stated),.,+,.,.,.,.
CC(C)c1nc(SCC(=O)Nc2ccc3c(c2)OCCO3)c2c(=O)n(C)c(=O)n(C)c2n1,.,.,.,.,.,/
CCCCCCn1c(-c2ccco2)nc2oc3cc(OC)ccc3c(=O)c2c1=O,.,+,.,.,.,.
CCOC(=O)c1cnc(-n2nc(C)cc2C)nc1NC,.,.,.,.,.,/
CC(C)Cn1cc(C(=O)N2CCN(c3ccccn3)CC2)c2c3ccccc3n(C)c2c1=O,.,+,.,.,.,.
